Active and inactive are the calls of the source. No cut-off for these calls is given here.
How the values were obtained:
RAW264.7 [1] = test: Antiinflammatory activity in mouse RAW264.7 cells assessed as inhibition of LPS-induced IL-6 release pretreated at 10 uM for 2 hrs prior LPS challenge measured after 22 hrs post challenge by ELISA; format: functional
How it was run: (§1)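 RAW 264.7 cells plated at 4.0 × 10⁵ per plate overnight (37 °C, 5% CO₂). Pretreated 2 h, then stimulated with LPS 0.5 µg/ml (in PBS) for 22 h. Medium TNF-α and IL-6 measured by ELISA, normalized to total cell protein (Bio-Rad assay) and expressed as percent of LPS control. Mean ± SE, 3–5 independent experiments.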

[2] = Cytotoxicity against human HL-7702 cells at 10 uM after 24 hrs by MTT assay; format: cell-based; details: l02, 24 h
How it was run: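 HL-7702 cells, 5000 per well, in 1640 medium with 5% heat-inactivated serum, 37 °C, 5% CO₂. Compounds in DMSO, diluted in medium to final 10 µM, applied for 24 h. MTT (5 mg/ml in 0.9% NaCl) added for 3 h, then cells dissolved in DMSO and absorbance read at 570 nm.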

RAW264.7 [3] = test: Antiinflammatory activity in mouse RAW264.7 cells assessed as inhibition of LPS-induced IL-6 gene expression pretreated at 10 uM for 2 hrs prior LPS challenge measured after 6 hrs post challenge by RT-qPCR analysis; format: functional, cell-based
How it was run: (§2)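 RAW 264.7 cells in DMEM with 10% FBS, plated at 4.0 × 10⁵ per plate overnight at 37 °C, 5% CO₂. Pretreatment 2 h, then LPS 0.5 µg/ml for 6 h. IL-6, TNF-α and IL-1β mRNA quantified by RT-qPCR, normalized to β-actin mRNA and expressed as ratio to DMSO. Mean ± SD of 3–5 independent experiments.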

RAW264.7 [4] = test: Antiinflammatory activity in mouse RAW264.7 cells assessed as inhibition of LPS-induced TNF-alpha gene expression pretreated at 10 uM for 2 hrs prior LPS challenge measured after 6 hrs post challenge by RT-qPCR analysis; format: functional, cell-based; how it was run: as §2
RAW264.7 [5] = test: Antiinflammatory activity in mouse RAW264.7 cells assessed as inhibition of LPS-induced IL-1beta gene expression pretreated at 10 uM for 2 hrs prior LPS challenge measured after 6 hrs post challenge by RT-qPCR analysis; format: functional, cell-based; how it was run: as §2
[6] = Chemical stability of the compound in phosphate buffer at pH 7.4 assessed as compound degradation at 20 uM up to 25 mins by UV-visible absorption spectrum assay; format: physicochemical; details: read-out: Drug degradation
RAW264.7 [7] = test: Antiinflammatory activity in mouse RAW264.7 cells assessed as inhibition of LPS-induced IL-6 release pretreated for 2 hrs prior LPS challenge measured after 22 hrs post challenge by ELISA; format: functional, cell-based
How it was run: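 Dose series in RAW 264.7 cells: pretreatment at 1.1, 3.3 and 10 µM for 2 h, then LPS 0.5 µg/ml for 22 h. Medium IL-6 determined by ELISA and normalized to total protein.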

RAW264.7 [8] = test: Antiinflammatory activity in mouse RAW264.7 cells assessed as inhibition of LPS-induced TNFalpha release pretreated at 10 uM for 2 hrs prior LPS challenge measured after 22 hrs post challenge by ELISA; format: functional; how it was run: as §1
[9] = Chemical stability of the compound in phosphate buffer at pH 7.4 at 20 uM up to 25 mins by UV-visible absorption spectrum assay; format: physicochemical; details: pH 7.4, 25 min
[10] = test system: Peritoneal macrophage cell; test: Antiinflammatory activity in mouse peritoneal macrophages assessed as inhibition of LPS-induced IL6 protein expression pretreated for 2 hrs prior LPS challenge measured after 22 hrs post challenge by ELISA; format: functional, cell-based
How it was run: (§3)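 Peritoneal macrophages from ICR mice elicited by i.p. thioglycollate, collected by lavage with PBS containing 30 mM EDTA, in RPMI-1640, nonadherent cells washed off at 3 h. Plated at 4.0 × 10⁵ per 35 mm plate. Pretreatment 2 h, then LPS 0.5 µg/ml for 22 h. IL-6 and TNF-α in medium measured by ELISA, normalized to total protein. 3 independent experiments.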

Mus musculus = test: Antiinflammatory activity in C57BL/6 mouse sepsis model assessed as increase in survival rate at 10 mg/kg, iv administered 15 mins prior LPS-challenge measured after 7 days; format: functional
How it was run: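 Male C57BL/6 mice (18–22 g) were dosed i.v. 15 min before i.p. LPS at 20 mg/kg. Drug solution was 2 mg/ml in macrogol 15 hydroxystearate (5–10%), with or without medium-chain triglycerides (0.5–2%). Controls received vehicle (10% solubilizer, 2% MCT). Survival was recorded every 12 h for 7 days; n = 9 per group.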

[11] = test system: Peritoneal macrophage cell; test: Antiinflammatory activity in mouse peritoneal macrophages assessed as inhibition of LPS-induced TNFalpha protein expression pretreated for 2 hrs prior LPS challenge measured after 22 hrs post challenge by ELISA; format: functional, cell-based; how it was run: as §3

SMILES	inhibition at 10 µM (RAW264.7 [1]) [%]	Activity [2]	other results
C=CCc1cc(/C=C/C(=O)/C=C/c2cc(F)ccc2OC)ccc1OC	20	Non-toxic	–
COc1cc(/C=C/C(=O)CC(=O)/C=C/c2ccc(O)c(OC)c2)ccc1O [CURCUMIN]	20	Non-toxic	inhibition (RAW264.7 [3]): Active; inhibition (RAW264.7 [4]): Active; inhibition (RAW264.7 [5]): Active; degraded at 25 min, 20 µM [6]: > 45%
C=CCOc1ccc(/C=C/C(=O)/C=C/c2ccc(OCC=C)cc2)cc1	–	Non-toxic	–
C=CCc1cc(/C=C/C(=O)/C=C/c2ccc(OC)c(OC)c2)ccc1O	20	Non-toxic	inhibition (RAW264.7 [3]): Active; inhibition (RAW264.7 [7]): Dose-dependent effect; inhibition (RAW264.7 [4]): Active; inhibition (RAW264.7 [5]): Active
C=CCOc1ccc(/C=C/C(=O)/C=C/c2ccc(OC)c(CC=C)c2)cc1	20	Non-toxic	–
C=CCc1cc(/C=C/C(=O)/C=C/c2ccc3ccccc3c2)ccc1OC	20	Non-toxic	–
COc1cc(/C=C/C(=O)/C=C/c2ccc(OCC=C(C)C)c(OC)c2)ccc1OCC=C(C)C	20	Non-toxic	–
C=CCc1cc(/C=C/C(=O)/C=C/c2cccc(Br)c2)ccc1OC	20	Non-toxic	–
C=CCc1cc(/C=C/C(=O)/C=C/c2ccc(C(F)(F)F)cc2)ccc1OC	20	Non-toxic	–
C=CCc1cc(/C=C/C(=O)/C=C/c2ccc(N(C)C)cc2)ccc1OC	20	Non-toxic	–
C=CCc1cc(/C=C/C(=O)/C=C/c2ccc(OC(C)(C)C)cc2)ccc1OC	20	Non-toxic	–
C=CCc1cc(/C=C/C(=O)/C=C/c2cc(OC)c(OC)cc2OC)ccc1OC	20	Non-toxic	inhibition (RAW264.7 [3]): Active; inhibition (RAW264.7 [7]): Dose-dependent effect; inhibition (RAW264.7 [4]): Active; inhibition (RAW264.7 [8]): Active; inhibition (RAW264.7 [5]): Active
C=CCc1cc(/C=C/C(=O)/C=C/c2cc(F)ccc2F)ccc1OC	–	Non-toxic	–
C=CCc1cc(/C=C/C(=O)/C=C/c2ccc(N3CCOCC3)cc2)ccc1OC	20	Non-toxic	inhibition (RAW264.7 [3]): Active; inhibition (RAW264.7 [7]): Dose-dependent effect; inhibition (RAW264.7 [4]): Active; inhibition (RAW264.7 [5]): Active
COc1ccc(/C=C/C(=O)/C=C/c2ccc(OCC=C(C)C)cc2)cc1OC	20	Non-toxic	–
C=CCc1cc(/C=C/C(=O)/C=C/c2ccc(OC)c(OC)c2)ccc1OC	20	Non-toxic	–
C=CCc1cc(/C=C/C(=O)/C=C/c2ccccc2C(F)(F)F)ccc1OC	–	Non-toxic	–

SMILES	inhibition at 10 µM (RAW264.7 [1]) [%]	Activity [2]	other results
CC(C)=CCOc1ccc(/C=C2\CC/C(=C\c3ccc(OCC=C(C)C)cc3O)C2=O)c(O)c1	20	Non-toxic	–
C=CCc1cc(/C=C/C(=O)/C=C/c2cccc(Cl)c2Cl)ccc1OC	20	Non-toxic	–
C=CCc1cc(/C=C/C(=O)/C=C/c2ccc(O)c(CC=C)c2)ccc1O	96.4	Non-toxic	inhibition (RAW264.7 [3]): Active; inhibition (RAW264.7 [7]): Dose-dependent effect; Stability [9]: Stable; inhibition (RAW264.7 [4]): Active; inhibition (RAW264.7 [8]): Active; inhibition (RAW264.7 [5]): Active
CC(C)=CCOc1ccc(/C=C2\CCC/C(=C\c3ccc(OCC=C(C)C)cc3)C2=O)cc1	20	Non-toxic	–
C=CCc1cc(/C=C/C(=O)/C=C/c2ccc(N3CCCCC3)cc2)ccc1OC	20	Non-toxic	–
C=CCc1cc(/C=C/C(=O)/C=C/c2cc(Br)ccc2Br)ccc1OC	91.1	Non-toxic	inhibition [10]: Dose-dependent effect; inhibition (RAW264.7 [3]): Active; inhibition (RAW264.7 [7]): Dose-dependent effect; Stability [9]: Stable; survival at 10 mg/kg (Mus musculus): 45%; inhibition (RAW264.7 [4]): Active; inhibition at 10 µM (RAW264.7 [8]): 67.5%; inhibition (RAW264.7 [5]): Active; inhibition [11]: Dose-dependent effect
C=CCOc1ccc(/C=C/C(=O)/C=C/c2ccc(F)cc2)c(O)c1	20	Non-toxic	–
C=CCc1cc(/C=C/C(=O)/C=C/c2c(F)cccc2Br)ccc1OC	20	Non-toxic	–
C=CCc1cc(/C=C/C(=O)/C=C/c2cc(F)ccc2Br)ccc1OC	20	Non-toxic	inhibition (RAW264.7 [3]): Active; inhibition (RAW264.7 [7]): Dose-dependent effect; Stability [9]: Stable; inhibition (RAW264.7 [4]): Active; inhibition (RAW264.7 [8]): Active; inhibition (RAW264.7 [5]): Active
C=CCc1cc(/C=C/C(=O)/C=C/c2ccc(Br)cc2)ccc1OC	20	Non-toxic	–
C=CCOc1ccc(/C=C/C(=O)/C=C/c2ccc(OC)c(OC)c2)cc1	–	Non-toxic	–
C=CCc1cc(/C=C/C(=O)/C=C/c2ccc([N+](=O)[O-])cc2)ccc1O	20	Non-toxic	–
COc1cc(/C=C2\CC/C(=C\c3ccc(OCC=C(C)C)c(OC)c3)C2=O)ccc1OCC=C(C)C	20	Non-toxic	–
C=CCc1cc(/C=C/C(=O)/C=C/c2ccccc2Cl)ccc1OC	20	Non-toxic	–
CC(C)=CCOc1ccc(/C=C/C(=O)/C=C/c2ccc(OCC=C(C)C)cc2)cc1	–	Non-toxic	–
C=CCc1cc(/C=C2\CC/C(=C\c3ccc(OC4CCCCO4)c(CC=C)c3)C2=O)ccc1OC1CCCCO1 (stereo not given)	–	Non-toxic	–
C=CCc1cc(/C=C2\CC/C(=C\c3ccc(O)c(CC=C)c3)C2=O)ccc1O	20	Non-toxic	–

Reference: ChEMBL document CHEMBL3112500, “Synthesis and biological evaluation of allylated and prenylated mono-carbonyl analogs of curcumin as anti-inflammatory agents” (Eur J Med Chem, 2014)
